Activity calls are given as the source filed them. No cut-off for these calls is given here.
Tests used:
[1] = Binding affinity to poly(dA).poly(dT) DNA minor groove (unknown origin) assessed as positive induced CD signal at DNA:compound molar ratio of 20:2 to 20:10 by CD spectra analysis; assay type: nucleic-acid assay
Method in brief: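 Poly(dA).poly(dT) at 20 μM was titrated with compound at 25 °C in 10 mM MES, 100 mM NaCl, 1 mM EDTA, pH 7.4. CD spectra were recorded at different compound-to-DNA ratios.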

[2] = tested on: Trypanosoma brucei rhodesiense; experiment: Antiprotozoal activity against bloodstream forms of Trypanosoma brucei rhodesiense STIB900 infected in NMR1 mouse at 5 mg/kg, ip administered daily for 4 consecutive days starting from day 3 to 6 post infection; assay type: functional
Method in brief: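 STIB900 acute-stage mouse infection model for T. b. rhodesiense (mimics acute African sleeping sickness). Dosing was 4 × 5 mg/kg i.p. The outcome was scored as cure of infected mice.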

[3] = tested on: Poly(dA-dT)oligonucleotide; experiment: Binding affinity to poly(dA-dT)n DNA (unknown origin) assessed as change in melting temperature at 0.3 molar ratio of compound:DNA by spectrophotometric analysis; assay type: nucleic-acid assay
Method in brief: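 UV thermal melting of poly(dA-dT) in CAC 10 buffer (10 mM cacodylic acid, 1 mM EDTA, 100 mM NaCl, NaOH to pH 7.0) was run in 1 cm quartz cuvettes, ramping at 0.5 °C/min. DNA concentration was set from A260, with 0.3 mol compound per mol DNA and DNA alone as control. ΔTm was taken from the peak of the first-derivative (dA/dT) curves.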

[4] = Selectivity index, ratio of IC50 for rat L6 cells to IC50 for Plasmodium falciparum K1 infected in human erythrocytes; assay type: toxicity, cell-based; settings: read-out: Ratio IC50
Method in brief: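 Ratio of IC50 in cultured L6 rat myoblast cells (cytotoxicity) to IC50 in an in vitro viability assay against chloroquine-resistant P. falciparum strain K1. P. falciparum IC50 values are the average of duplicate determinations.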

In the case of N=C(N)c1ccc2nc(-c3ccc(-c4ccc(C(=N)N)s4)o3)[nH]c2c1, the Activity [1] is reported as “Active”.

With N=C(N)c1ccc2cc(-c3ccc(-c4ccc(C(=N)N)s4)s3)[nH]c2c1 the Activity [2] was “inactive”, the Activity [1] was “Active” and the ΔTm [3] was greater than 30 °C.

In the case of N=C(N)c1ccc2nc(-c3ccc(-c4ccc(C(=N)N)s4)s3)[nH]c2c1, the Activity [1] is reported as “Active” and the ΔTm [3] is reported as greater than 30 °C.

For N=C(N)c1ccc2nc(-c3ccc(-c4ccc(C(=N)N)o4)o3)[nH]c2c1, the Activity [1] was “Active”.

In the case of N=C(N)c1ccc2cc(-c3ccc(-c4ccc(C(=N)N)s4)o3)[nH]c2c1, the Activity [2] is reported as “inactive” and the ΔTm [3] is reported as greater than 30 °C.

For N=C(N)c1ccc2cc(-c3ccc(-c4ccc(C(=N)N)o4)o3)[nH]c2c1, the Activity [2] was “inactive”, the Activity [1] was “Active” and the selectivity ratio [4] was 1000.
